Experimental findings from the RNAGym collection of RNA variant scans (doi:10.1126/science.aae0568) are described below.

Fewer inactive variants are shown than the library holds.

First the molecules themselves.
B1: tRNA (parent)
chain: GUUCCGUUGGCGUAAUGGUAACGCGUCUCCCUCCUAAGGAGAAGACUGCGGGUUCGAGUCCCGUACGGAACG

This data set covers variants of B1. Nature of the data set: yeast fitness relative to wild type (ratio to wild type); higher = fitter; tRNA-Arg(CCU), competitive growth, 37 C, YPD. An outline of the steps:
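Genotype frequency changes were the basis for Darwinian fitness relative to wild type. The frequencies came from 100-nucleotide paired-end sequencing of gene amplicons from the start population and each end population of pooled yeast strains with tRNA-Arg(CCU) gene variants at the native locus. Competition ran in YPD at 37°C for 24 hours in six replicates, genotypes needed ≥ 100 starting reads, and estimates < 0.5 were set to 0.5.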
On to C30U C46A A70C, for which the yeast fitness is 0.82.
Regarding C30A U35C, the yeast fitness is 0.93.
Under C30U C55U G67U stands ≤ 0.5; under C31A A43G A45C, 0.541.
In the case of C31G C34G A40U, the yeast fitness is ≤ 0.5.
For C30A C60U C66U the value was ≤ 0.5; for C30U A65C, 0.841.
Consider C31G A36U, for which the yeast fitness amounted to 0.615.
Under C30G A57G G68U stands ≤ 0.5.
For the variant C29U G41C C49A, the yeast fitness is 0.62.
Regarding C30A C31U A40U G56C A69C, the yeast fitness was ≤ 0.5.
For C31A A42G C49G C62U the value was ≤ 0.5; for C30G A43U, 0.635; for C30G A43C, 0.549.
For C29U C49U C55A the value was ≤ 0.5; for C29U C34A A70U, ≤ 0.5; for C31A U35C G41A A57G, ≤ 0.5.
For C30A A42C G58A, the yeast fitness is ≤ 0.5.
Under C30G C33A A36U A65C stands 0.535; under C31A A57U, 0.626.
Under C30U A36U C62G G63A stands 0.542; under C30G C46A U47G C49A G52A G58C U64G A65G, 0.528.
Turning to C29U A42G A43G, the yeast fitness was ≤ 0.5.
C30U G58C G63C: the yeast fitness was found to be 0.57.
Under C30U G39A A40G U53C G67A stands ≤ 0.5; under C30A C61U, 0.767; under C31G U32A A40C, ≤ 0.5.
C31U A65G: the yeast fitness came to 1.11.
Under C31A C62A C66G stands ≤ 0.5.
As for C29U C55G A65U, the yeast fitness is ≤ 0.5.
For C30G A70U the value was 0.58; for C31G A36C U47C, ≤ 0.5; for C29U C30A C61G, ≤ 0.5.
C29U C30A C61U: the yeast fitness was ≤ 0.5.
Under C30G C33G A42G C49U C61U stands 0.663; under C31G U53C, 0.662.
For C31A U59A A70C the value was ≤ 0.5; for C29U C61U A70G, 0.728.
For C31G G58A C61A the value was 0.708; for C29U C49A, 0.592.
Turning to C31G C34G A45U G63C, the yeast fitness was ≤ 0.5.
For C30U C34G A40C C49G the value was ≤ 0.5; for C30A G50C C66U, ≤ 0.5.
For the variant C30G A40U C46U A69G, the yeast fitness is ≤ 0.5.
For C31G A45C A65U the value was ≤ 0.5.
For C31G G38C A43U, the yeast fitness is 0.538.
Under C30A U35C A36G A42C C60U C61U stands ≤ 0.5; under C31A A43U U54A, ≤ 0.5; under C30A A37C C60A, ≤ 0.5.
As for C30U C60A A70C, the yeast fitness was ≤ 0.5.
For C30A C66U the value was 0.847; for C29U U32G, 0.686; for C30G A40U A70U, 0.526.
For C29U G68C the value was 0.898; for C31A C33G G51C C60G, ≤ 0.5.
As for C30U A45G C61A A65U, the yeast fitness is ≤ 0.5.
For C30A C46A the value was 1; for C29U G38C C49U G68A, ≤ 0.5.
For C31U A37C C55U A65U A70G the value was ≤ 0.5; for C31G A45U U47A G67A, ≤ 0.5.
On to C30A G58C G68A, for which the yeast fitness was ≤ 0.5.
Turning to C31U A37G A45C, the yeast fitness is 0.618.
Under C30G G50U C66U stands 0.573; under C31A A42G, 0.766; under C30U U35A A69U, ≤ 0.5.
For C30A A40C A43G C49G G63C the value was ≤ 0.5; for C30G C46A G56A, 0.557.
Consider C30G A37C C46G A69C, for which the yeast fitness amounted to 0.571.
For C30U C31U A37G A43G G52A the value was ≤ 0.5.
Consider C29U A40U G41C, for which the yeast fitness was ≤ 0.5.
Under C30A U59G stands 0.775; under C31A U53G A57G, ≤ 0.5; under C30U A69C, 0.773.
Under C30U A69U stands 0.879; under C30U A69G, 0.947.
As for C30A G50C, the yeast fitness was 0.594.
Under C30A G50U stands 0.816; under C29U C31A, 0.609; under C31A A40C G52A G68C, ≤ 0.5.
Under C30A C55A C62A stands ≤ 0.5; under C30U G39C G50A, ≤ 0.5; under C30G C34G U35A G68A, ≤ 0.5.
Take C30A G38C: the yeast fitness came out at 0.851.
For C31U A40U U54C the value was 0.541.
For the variant C31G U32C A37U, the yeast fitness is ≤ 0.5.
As to C30G G38C, the yeast fitness is 0.741.
Regarding C31U A45C C61G A65C, the yeast fitness was ≤ 0.5.
For C30U C46A G51A the value was 0.608; for C31G G41A U53C, 0.52.
Consider C30A A42U C55U C66A, for which the yeast fitness was found to be 0.531.
For C30G C34U A42U G68A the value was ≤ 0.5; for C30A A45U C55U, 0.589; for C30U G44A G48C, ≤ 0.5.
As for C31G A36C G41A C49U, the yeast fitness was ≤ 0.5.
As to C31U A69U A70C, the yeast fitness is 0.778.
Regarding C30U C31G C34G C66A, the yeast fitness was ≤ 0.5.
Under C31G C33U A37C stands ≤ 0.5.
On to C30A C46G G52A G56A, for which the yeast fitness is 0.608.
On to C30A C46A A57G C60A, for which the yeast fitness was ≤ 0.5.
As to C29U C46G G51A G52A, the yeast fitness is ≤ 0.5.
C30A A42C A69G: the yeast fitness was ≤ 0.5.
C31A C55A C61A G63A: the yeast fitness was 0.655.
For the variant C30U A36G G44A C66U, the yeast fitness is ≤ 0.5.
C31G A37C G52C C61A C66U: the yeast fitness amounted to 0.527.
Under C30U A43C G52A stands 0.516.
Under C31A C33G A42C G48A U54A stands ≤ 0.5.
In the case of C30A A42U, the yeast fitness is 0.753.
For C30A A42C the value was 0.789; for C31G G51C C61U, ≤ 0.5.
For C30G C34G the value was ≤ 0.5; for C30A C60A, 0.619; for C30G A57U C62U, ≤ 0.5.
Under C31G U54G stands 0.6.
With C30G C31A G63C, the yeast fitness turned out to be 0.546.
Under C31A G39C stands 0.659.
Under C30A G48C C61U stands 0.631.
In the case of C30U A40U A70C, the yeast fitness came to 0.56.
For C30U A36G C61G the value was ≤ 0.5.
Under C30G U47A G50C A65G G68C stands ≤ 0.5; under C31U A57G C66U, 0.583.
As for C31U A42G, the yeast fitness was 0.73.
Under C30A C33G A40G stands ≤ 0.5; under C29U C34U A57C U64C, 0.549.
Regarding C31A G38A A65G, the yeast fitness was found to be 0.591.
For C30A C46U C55U the value was 0.573; for C30U G39A A40C U53A, 0.565; for C31A C49A C60U, ≤ 0.5.
Consider C29U U53A, for which the yeast fitness is 0.625.
As for C30U U35C A37G C55A A65G, the yeast fitness was ≤ 0.5.
On to C30G C46G A57U C66U A70U, for which the yeast fitness is ≤ 0.5.
In the case of C29U U53A C61U U64C, the yeast fitness was ≤ 0.5.
Under C31A U54C stands 0.562; under C29U G67U, 0.91.
Under C30G A42U A45G A69U stands ≤ 0.5; under C31A C55G, 0.529; under C30A C31A G38A C49U G52A, ≤ 0.5.
For C30G A69C A70G the value was ≤ 0.5; for C30A A57C C60G, ≤ 0.5.
Consider C30U C62G, for which the yeast fitness was 0.855.
Under C30U C62A stands 0.798; under C31G A36U G39A, ≤ 0.5; under C30U U35A G51A, ≤ 0.5.
In the case of C29U A70C, the yeast fitness came to 0.867.
Turning to C29U C31U C33G U35C, the yeast fitness worked out at 0.588.
Under C29U C30U C49G stands 0.731.
For C29U A43G the value was 0.883; for C31G G38A G52A C61A G63A, ≤ 0.5; for C30G C60U A65G, ≤ 0.5.
Under C30G G41A A65G stands ≤ 0.5; under C31U A40U U59C, 0.648; under C30A C31A C49U C55G, 0.672.
Regarding C30G C33G C34U A42U A57G A65C, the yeast fitness is ≤ 0.5.
Under C31U A69C A70U stands 0.747; under C30U A43G G51C, ≤ 0.5.
For C30G A42U the value was 0.666.
For C30U A43C A70U the value was 0.556; for C31G C33U U35A, ≤ 0.5.
Turning to C29U A40C C49G G63A, the yeast fitness is ≤ 0.5.
For C31G C46G G58C the value was 0.928; for C30U A40C U59C A65G, ≤ 0.5; for C30G C60A C66U, 0.551.
Under C30A A37G C46U A57C stands ≤ 0.5.
As for C30U C31U C34A, the yeast fitness is 0.601.
As for C31A G52C A65U, the yeast fitness was ≤ 0.5.
For C30A A42U C49U U59C A69C the value was 0.557; for C30G G48A U53C, ≤ 0.5; for C31A C33G A36U C60U U64G A65U A69C, ≤ 0.5.
